The source made the active and inactive calls. No cut-off for these calls is given here.
Tests used:
[1] = molecular target: T1, Zinc finger protein GLI1 (Homo sapiens) (UniProt P08151); experiment: Inhibition of endogenously overexpressed Gli1-mediated transcriptional activity in human Rh30 cells at 40 uM after 24 hrs by luciferase reporter gene assay; format: cell-based
T1 sequence (whole entry): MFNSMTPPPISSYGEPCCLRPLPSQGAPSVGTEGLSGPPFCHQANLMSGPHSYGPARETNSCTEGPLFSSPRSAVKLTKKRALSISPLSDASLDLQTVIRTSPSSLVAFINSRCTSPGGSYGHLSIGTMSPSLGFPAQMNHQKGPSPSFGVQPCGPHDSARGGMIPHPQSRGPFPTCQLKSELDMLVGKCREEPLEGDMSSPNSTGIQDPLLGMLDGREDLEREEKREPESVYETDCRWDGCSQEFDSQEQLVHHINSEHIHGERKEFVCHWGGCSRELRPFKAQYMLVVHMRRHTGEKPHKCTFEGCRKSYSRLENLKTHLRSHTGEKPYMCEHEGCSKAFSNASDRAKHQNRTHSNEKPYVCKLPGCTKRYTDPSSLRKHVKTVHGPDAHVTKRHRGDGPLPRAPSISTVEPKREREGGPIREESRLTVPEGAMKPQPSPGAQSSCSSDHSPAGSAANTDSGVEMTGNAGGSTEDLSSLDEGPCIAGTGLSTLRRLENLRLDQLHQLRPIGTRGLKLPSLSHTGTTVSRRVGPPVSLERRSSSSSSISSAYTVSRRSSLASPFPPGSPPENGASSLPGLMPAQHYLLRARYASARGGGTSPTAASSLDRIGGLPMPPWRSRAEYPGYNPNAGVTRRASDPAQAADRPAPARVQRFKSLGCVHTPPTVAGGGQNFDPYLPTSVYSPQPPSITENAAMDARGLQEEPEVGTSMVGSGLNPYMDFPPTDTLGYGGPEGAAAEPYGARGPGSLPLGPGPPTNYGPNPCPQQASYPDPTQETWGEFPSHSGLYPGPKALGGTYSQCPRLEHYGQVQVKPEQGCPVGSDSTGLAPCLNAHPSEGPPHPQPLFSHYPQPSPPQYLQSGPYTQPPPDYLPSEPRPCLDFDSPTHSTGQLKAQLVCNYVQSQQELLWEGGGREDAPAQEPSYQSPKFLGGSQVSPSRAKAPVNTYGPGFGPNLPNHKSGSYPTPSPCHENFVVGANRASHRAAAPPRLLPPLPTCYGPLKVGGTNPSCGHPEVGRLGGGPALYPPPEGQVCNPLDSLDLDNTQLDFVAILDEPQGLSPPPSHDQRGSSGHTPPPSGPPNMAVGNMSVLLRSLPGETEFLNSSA
Procedure, shortened: (§1)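 Human Rh30 rhabdomyosarcoma cells (endogenous Gli1, no exogenous Gli1) in RPMI-1640 with 10% FBS were transfected overnight with Fugene6, GliLuc-BS (500 ng/mL) and pRL-CMV (2.5 ng/mL). Cells were replated, given compound or DMSO 18 h later, and exposed for 24 h at 37 °C, 5% CO2. Read-out was dual luciferase firefly/Renilla, triplicate, DMSO = 0%.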

C3H 10T1/2 [2] = experiment: Inhibition of Renilla luciferase expression exogenously transfected in mouse C3H10T1/2 cell lysate at 40 uM after 40 mins at room temperature by promega steady-glo luciferase assay; format: functional, cell-free
C3H 10T1/2 [3] = experiment: Inhibition of Photinus pyralis luciferase expression exogenously transfected in mouse C3H10T1/2 cell lysate at 40 uM after 40 mins at room temperature by promega steady-glo luciferase assay; format: functional, cell-free
[4] = molecular target: T1, Zinc finger protein GLI1 (Homo sapiens); experiment: Inhibition of exogenously transfected human Gli1-mediated transcriptional activity in mouse C3H10T1/2 cells at 40 uM after 24 hrs by luciferase reporter gene assay; format: cell-based; settings: C3H 10T1/2
Procedure, shortened: (§2)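 They were replated 18 h later, given compound or DMSO 6 h after plating, and exposed for 24 h at 37 °C, 5% CO2. Lysate was read by dual luciferase as firefly/Renilla, triplicate, DMSO = 0%. IC50 came from curve fitting.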

C3H 10T1/2 [5] = experiment: Selectivity ratio of IC50 for exogenously transfected human Gli2 delta-N-mediated transcriptional activity in mouse C3H10T1/2 cells to IC50 for exogenously transfected human Gli1-mediated transcriptional activity in mouse C3H10T1/2 cells; format: cell-based
Procedure, shortened: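 Ratio of IC50 values from dose-response curves of dual-luciferase Gli-reporter activity in C3H10T1/2 cells. Cells were transfected with ΔNhGli2 versus hGli1, plus GliLuc-BS and pRL-TK, and exposed to compound for 24 h at 37 °C. Triplicate data.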

MDA-MB-231 = experiment: Cytotoxicity against human MDA-MB-231 cells at 40 uM/well after 68 hrs by alamar blue assay; format: functional, cell-based
Procedure, shortened: (§3)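 Cells plated in appropriate medium 24 h before compound. A 10 mM DMSO stock was diluted in EMEM to 160 µM (4×) and added in triplicate to a final 40 µM. Incubated 68 h at 37 °C, then Alamar Blue for 4 h at 37 °C. Fluorescence read at ex 510/em 590 nm. Viability taken relative to DMSO control wells.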

C3H 10T1/2 [6] = experiment: Inhibition of Photinus pyralis luciferase expression exogenously transfected in mouse C3H10T1/2 cell lysate at 20 uM after 40 mins at room temperature by promega steady-glo luciferase assay; format: functional, cell-free
Zinc finger protein GLI2 = Zinc finger protein GLI2 (Homo sapiens, UniProt P10070); experiment: Inhibition of exogenously transfected human Gli2 delta-N-mediated transcriptional activity in mouse C3H10T1/2 cells after 24 hrs by luciferase reporter gene assay; format: cell-based; settings: c3h 10t1/2
Zinc finger protein GLI2, sequence (P10070 whole entry, looked up): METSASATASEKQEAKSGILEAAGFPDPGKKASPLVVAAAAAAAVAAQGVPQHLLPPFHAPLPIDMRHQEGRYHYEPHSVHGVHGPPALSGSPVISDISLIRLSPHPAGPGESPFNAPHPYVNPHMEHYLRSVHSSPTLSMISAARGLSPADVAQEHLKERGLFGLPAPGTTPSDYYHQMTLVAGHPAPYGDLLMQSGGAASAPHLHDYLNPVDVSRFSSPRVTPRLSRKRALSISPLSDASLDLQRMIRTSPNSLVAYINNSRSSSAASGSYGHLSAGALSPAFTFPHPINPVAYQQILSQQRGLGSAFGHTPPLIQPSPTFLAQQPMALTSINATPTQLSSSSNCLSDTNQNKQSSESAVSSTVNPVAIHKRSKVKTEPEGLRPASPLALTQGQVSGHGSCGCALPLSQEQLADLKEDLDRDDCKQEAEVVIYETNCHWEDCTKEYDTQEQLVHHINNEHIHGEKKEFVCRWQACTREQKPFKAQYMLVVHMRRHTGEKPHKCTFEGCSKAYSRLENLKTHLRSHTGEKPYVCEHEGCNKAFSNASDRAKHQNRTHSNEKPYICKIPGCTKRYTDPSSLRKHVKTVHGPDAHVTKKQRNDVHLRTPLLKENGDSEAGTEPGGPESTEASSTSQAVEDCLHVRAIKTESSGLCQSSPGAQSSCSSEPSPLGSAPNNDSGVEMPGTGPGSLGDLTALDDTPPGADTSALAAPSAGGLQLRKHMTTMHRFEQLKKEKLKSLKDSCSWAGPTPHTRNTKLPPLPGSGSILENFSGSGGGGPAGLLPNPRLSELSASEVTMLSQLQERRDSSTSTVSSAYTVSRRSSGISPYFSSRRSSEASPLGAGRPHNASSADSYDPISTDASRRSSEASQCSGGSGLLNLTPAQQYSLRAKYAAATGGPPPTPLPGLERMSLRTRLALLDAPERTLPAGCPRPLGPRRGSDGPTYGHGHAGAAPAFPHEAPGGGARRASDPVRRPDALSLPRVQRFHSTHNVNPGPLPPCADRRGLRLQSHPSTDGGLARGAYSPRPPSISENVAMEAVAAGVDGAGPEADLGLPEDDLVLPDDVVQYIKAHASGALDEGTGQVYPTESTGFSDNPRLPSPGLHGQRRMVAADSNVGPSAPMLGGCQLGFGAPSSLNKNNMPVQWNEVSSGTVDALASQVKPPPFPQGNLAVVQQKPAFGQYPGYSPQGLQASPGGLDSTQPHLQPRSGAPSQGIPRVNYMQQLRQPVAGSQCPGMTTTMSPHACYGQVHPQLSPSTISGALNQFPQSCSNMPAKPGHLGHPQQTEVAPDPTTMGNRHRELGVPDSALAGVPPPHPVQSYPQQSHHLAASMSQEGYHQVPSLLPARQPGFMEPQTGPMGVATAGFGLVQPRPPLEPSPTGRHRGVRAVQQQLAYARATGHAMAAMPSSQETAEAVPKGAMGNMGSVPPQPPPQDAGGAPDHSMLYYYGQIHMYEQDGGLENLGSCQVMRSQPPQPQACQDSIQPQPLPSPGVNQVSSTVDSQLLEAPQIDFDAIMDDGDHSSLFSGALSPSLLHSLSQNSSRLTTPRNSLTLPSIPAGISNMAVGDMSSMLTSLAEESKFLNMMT
Procedure, shortened: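 C3H10T1/2 reporter assay run as for hGli1, but with an amino-terminal repressor-domain-deleted hGli2 (ΔNhGli2) in place of hGli1, plus GliLuc-BS and pRL-TK via Fugene6. Compound or DMSO was given for 24 h at 37 °C. Read-out was dual luciferase firefly/Renilla in triplicate, with dose-response curve fitting.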

C3H 10T1/2 [7] = experiment: Inhibition of Photinus pyralis luciferase expression exogenously transfected in mouse C3H10T1/2 cell lysate at 60 uM after 40 mins at room temperature by promega steady-glo luciferase assay; format: functional, cell-free
C3H 10T1/2 [8] = experiment: Inhibition of Photinus pyralis and Renilla luciferase expression exogenously transfected in mouse C3H10T1/2 cell lysate at 60 uM after 40 mins at room temperature by promega steady-glo luciferase assay; format: functional, cell-free
C3H 10T1/2 [9] = experiment: Inhibition of human Gli1 protein expression exogenously transfected in mouse C3H10T1/2 cells at 40 uM by Western blot analysis; format: functional, cell-based
HepG2 = experiment: Cytotoxicity against human HepG2 cells at 40 uM/well after 68 hrs by alamar blue assay; format: functional, cell-based; procedure, shortened: as §3
BJ = experiment: Cytotoxicity against human TERT-immortalized human BJ cells at 40 uM/well after 68 hrs by alamar blue assay; format: cell-based; procedure, shortened: as §3
[10] = molecular target: T1, Zinc finger protein GLI1 (Homo sapiens); experiment: Inhibition of endogenously overexpressed Gli1-mediated transcriptional activity in human Rh30 cells at 10 uM after 24 hrs by luciferase reporter gene assay; format: cell-based; procedure, shortened: as §1
[11] = Stability in mouse C3H10T1/2 cells assessed as compound degradation at 40 uM after 24 hrs by LCMS analysis; format: ADME, cell-based; settings: c3h 10t1/2, 24 h
Raji = experiment: Cytotoxicity against human Raji cells at 40 uM/well after 68 hrs by alamar blue assay; format: functional, cell-based; procedure, shortened: as §3
LN-229 = experiment: Cytotoxicity against human LN229 cells at 40 uM/well after 68 hrs by alamar blue assay; format: functional, cell-based; procedure, shortened: as §3
C3H 10T1/2 [12] = experiment: Inhibition of Photinus pyralis and Renilla luciferase expression exogenously transfected in mouse C3H10T1/2 cell lysate at 40 uM after 40 mins at room temperature by promega steady-glo luciferase assay; format: functional, cell-free
Daoy = experiment: Cytotoxicity against human DaOY cells at 40 uM/well after 68 hrs by alamar blue assay; format: functional, cell-based; procedure, shortened: as §3
C3H 10T1/2 [13] = experiment: Inhibition of Photinus pyralis and Renilla luciferase expression exogenously transfected in mouse C3H10T1/2 cell lysate at 20 uM after 40 mins at room temperature by promega steady-glo luciferase assay; format: functional, cell-free
SJRH30 = experiment: Cytotoxicity against human Rh30 cells at 40 uM/well after 68 hrs by alamar blue assay; format: functional, cell-based; procedure, shortened: as §3
C3H 10T1/2 [14] = experiment: Inhibition of Renilla luciferase expression exogenously transfected in mouse C3H10T1/2 cell lysate at 60 uM after 40 mins at room temperature by promega steady-glo luciferase assay; format: functional, cell-free
C3H 10T1/2 [15] = experiment: Inhibition of Renilla luciferase expression exogenously transfected in mouse C3H10T1/2 cell lysate at 20 uM after 40 mins at room temperature by promega steady-glo luciferase assay; format: functional, cell-free
[16] = molecular target: T1, Zinc finger protein GLI1 (Homo sapiens); experiment: Inhibition of exogenously transfected human Gli1-mediated transcriptional activity in mouse C3H10T1/2 cells at 20 uM after 24 hrs by luciferase reporter gene assay; format: cell-based; settings: C3H 10T1/2; procedure, shortened: as §2
C3H 10T1/2 [17] = experiment: Inhibition of human Gli1 protein expression exogenously transfected in mouse C3H10T1/2 cells at 20 uM by Western blot analysis; format: functional, cell-based
DU-145 = experiment: Cytotoxicity against human DU145 cells at 40 uM/well after 68 hrs by alamar blue assay; format: functional, cell-based; procedure, shortened: as §3
[18] = molecular target: T1, Zinc finger protein GLI1 (Homo sapiens); experiment: Inhibition of endogenously overexpressed Gli1-mediated transcriptional activity in human Rh30 cells at 20 uM after 24 hrs by luciferase reporter gene assay; format: cell-based; procedure, shortened: as §1
[19] = Cytotoxicity against mouse C3H10T1/2 cells; format: cell-based; settings: c3h 10t1/2

inhibition [1]	inhibition [4]	IC50 (Zinc finger protein GLI2)	inhibition [10]	Stability [11]	inhibition [16]	SMILES	inhibition (C3H 10T1/2 [2])	inhibition (C3H 10T1/2 [3])	Activity (MDA-MB-231)	inhibition (C3H 10T1/2 [6])	inhibition (C3H 10T1/2 [7])	inhibition (C3H 10T1/2 [8])	inhibition (C3H 10T1/2 [9])	Activity (HepG2)	Activity (BJ)	Activity (Raji)	Activity (LN-229)	Activity (Daoy)	Activity (SJRH30)	Activity (DU-145)	further results
Active	Active	23.9 µM	Active	Stable	Active	CCCN(CCc1ccc(O)cc1)C(=O)[C@@H](C)c1cccc(C(=O)c2ccccc2)c1	inactive	inactive	Active	inactive	inactive	inactive	inactive	inactive	Non-toxic	Active	inactive	Active	Active	Active	fold change (FC) (C3H 10T1/2 [5]): 3; inhibition (C3H 10T1/2 [12]): inactive; inhibition (C3H 10T1/2 [13]): inactive; inhibition (C3H 10T1/2 [14]): inactive; inhibition (C3H 10T1/2 [15]): inactive; inhibition (C3H 10T1/2 [17]): inactive; inhibition [18]: Active
Active	Active	35.2 µM	Active	Stable	Active	C[C@H](C(=O)NCCc1ccc(O)cc1)c1cccc(C(=O)c2ccccc2)c1	inactive	inactive	Active	inactive	inactive	inactive	inactive	inactive	Non-toxic	Active	inactive	Active	Active	Active	inhibition (C3H 10T1/2 [12]): inactive; inhibition (C3H 10T1/2 [13]): inactive; inhibition (C3H 10T1/2 [14]): inactive; inhibition (C3H 10T1/2 [15]): inactive; inhibition (C3H 10T1/2 [17]): inactive; Activity [19]: Non-toxic; inhibition [18]: Active
	Active	20.5 µM		Stable	Active	C[C@H](C(=O)N(CCc1ccc(O)cc1)CCc1ccc(O)cc1)c1cccc(C(=O)c2ccccc2)c1			Active					inactive	Non-toxic	Active	inactive	Active	Active	Active	
	Active				Active	O=C(Cc1c[nH]c2ccc(OCc3ccccc3)cc12)NCCc1ccc(O)cc1			Active					inactive	Non-toxic	Active	inactive	Active	Active	Active	Activity [19]: Toxic

From ChEMBL document CHEMBL1158464, “Structure-activity relationships and cancer-cell selective toxicity of novel inhibitors of glioma-associated oncogene homologue 1 (Gli1) mediated transcription” (J Med Chem, 2009)
